These results are taken from ChEMBL document CHEMBL4014326, “Discovery of an Orally Bioavailable Benzimidazole Diacylglycerol Acyltransferase 1 (DGAT1) Inhibitor That Suppresses Body Weight Gain in Diet-Induced Obese Dogs and Postprandial Triglycerides in Humans” (J Med Chem, 2017).

A short description of data set [1]: Drug metabolism in rat hepatocytes assessed as [3H]-(2S,3S,4S,5R,6S)-3,4,5-trihydroxy-6-(3-(4-(6-(5-(4-methoxyphenyl)-1,3,4-oxadiazol-2-yl)-1H-benzo[d]imidazol-2-yl)-3,5-dimethylphenyl)-2,2-dimethylpropanoyloxy)tetrahydro-2H-pyran-2-carboxylic acid formation at 12.5 uM after 18 hrs. In kind it is ADME, cell-based, Hepatocyte. In short, it runs like this: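 [3H]-labelled compound (12.5 µM) was incubated for 18 h with rat, dog, monkey or human hepatocytes, and metabolites were profiled.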

The target in data set [2] is T1, Diacylglycerol O-acyltransferase 2 (Homo sapiens, UniProt Q96PD7).
T1 sequence (Q96PD7 whole entry): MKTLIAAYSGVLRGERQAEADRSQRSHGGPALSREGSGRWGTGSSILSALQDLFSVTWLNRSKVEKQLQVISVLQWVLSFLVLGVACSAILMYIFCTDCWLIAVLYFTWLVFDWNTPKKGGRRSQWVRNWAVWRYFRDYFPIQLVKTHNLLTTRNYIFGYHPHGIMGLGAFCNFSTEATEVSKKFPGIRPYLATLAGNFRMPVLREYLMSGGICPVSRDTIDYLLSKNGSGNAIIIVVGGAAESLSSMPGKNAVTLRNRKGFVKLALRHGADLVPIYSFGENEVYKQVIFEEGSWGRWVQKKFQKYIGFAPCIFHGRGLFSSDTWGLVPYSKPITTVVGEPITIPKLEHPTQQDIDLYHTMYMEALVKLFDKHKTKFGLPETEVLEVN
The data set is described as follows: Inhibition of DGAT2 (unknown origin).

Data set [3] can be described thus: Efflux ratio of permeability across basolateral to apical side over apical to basolateral side in human Caco2 cells. The data set is classed as ADME, cell-based. To be noted: Caco-2. In short, it runs like this:
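Caco-2 monolayer permeability was measured in the A-B and B-A directions, and the efflux ratio was taken as B-A/A-B.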
A general note: Passage across Caco-2 layers is used to estimate intestinal permeability.

Data set [4] relates to Salmonella typhimurium. The data set is described as follows: Genotoxicity in histidine depleted Salmonella typhimurium TA98 assessed as increase in reverting mutations up to 1000 ug in absence of S9 metabolic activation by Ames test. In kind it is toxicity. To be noted: salmonella enterica subsp. enterica serovar typhimurium.
The target of data set [5] is T2, Diacylglycerol O-acyltransferase 1 (Homo sapiens, UniProt O75907).
T2 sequence (O75907 whole entry): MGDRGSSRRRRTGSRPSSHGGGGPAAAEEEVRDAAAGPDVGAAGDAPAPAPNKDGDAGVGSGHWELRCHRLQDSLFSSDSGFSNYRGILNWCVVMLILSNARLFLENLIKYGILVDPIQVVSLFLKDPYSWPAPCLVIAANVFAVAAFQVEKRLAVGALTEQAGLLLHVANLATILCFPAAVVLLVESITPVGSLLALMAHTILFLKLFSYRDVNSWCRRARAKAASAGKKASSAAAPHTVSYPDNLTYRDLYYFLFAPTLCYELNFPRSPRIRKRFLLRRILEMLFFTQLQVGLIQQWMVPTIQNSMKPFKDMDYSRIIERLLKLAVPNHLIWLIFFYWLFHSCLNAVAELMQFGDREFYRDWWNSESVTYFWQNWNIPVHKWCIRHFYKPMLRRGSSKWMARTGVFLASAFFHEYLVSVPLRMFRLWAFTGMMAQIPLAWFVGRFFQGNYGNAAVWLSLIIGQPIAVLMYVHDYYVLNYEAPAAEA
The data set is described as follows: Inhibition of recombinant human His6-tagged DGAT1 expressed in Sf9 insect cell membranes assessed as inhibition of triglyceride formation using diolein/oleyl-CoA as substrate after 30 mins by LC/MS/MS analysis.

The term IC50 denotes the concentration needed to halve the response being measured. The efflux ratio is a quotient of directional permeabilities that is used to spot active efflux. Turning to `COc1ccc(-c2nnc(-c3ccc4nc(-c5c(C)cc(CC(C)(C)C(=O)O)cc5C)[nH]c4c3)o2)cc1`, the Drug metabolism result in data set [1] is reported as “Metabolite_Detected”. Besides, the figures for the IC50 in data set [2] and in data set [5] were above 10 µM and 17 nM, respectively. Besides, the efflux ratio in data set [3] amounted to 2.4. Also, the Activity result in data set [4] is “Non-Toxic”.
